According to ChEMBL document CHEMBL1156752, “Phosphinic tripeptides as dual angiotensin-converting enzyme C-domain and endothelin-converting enzyme-1 inhibitors” (J Med Chem, 2010):

Columns and labels:
[1] = biological target: T1, Angiotensin-converting enzyme (Homo sapiens, UniProt P12821); assay: Inhibition of human somatic ACE C-terminal domain
[2] = biological target: T2, Endothelin-converting enzyme 1 (Homo sapiens, UniProt P42892); assay: Inhibition of human somatic ECE1
T2 sequence (P42892 whole entry): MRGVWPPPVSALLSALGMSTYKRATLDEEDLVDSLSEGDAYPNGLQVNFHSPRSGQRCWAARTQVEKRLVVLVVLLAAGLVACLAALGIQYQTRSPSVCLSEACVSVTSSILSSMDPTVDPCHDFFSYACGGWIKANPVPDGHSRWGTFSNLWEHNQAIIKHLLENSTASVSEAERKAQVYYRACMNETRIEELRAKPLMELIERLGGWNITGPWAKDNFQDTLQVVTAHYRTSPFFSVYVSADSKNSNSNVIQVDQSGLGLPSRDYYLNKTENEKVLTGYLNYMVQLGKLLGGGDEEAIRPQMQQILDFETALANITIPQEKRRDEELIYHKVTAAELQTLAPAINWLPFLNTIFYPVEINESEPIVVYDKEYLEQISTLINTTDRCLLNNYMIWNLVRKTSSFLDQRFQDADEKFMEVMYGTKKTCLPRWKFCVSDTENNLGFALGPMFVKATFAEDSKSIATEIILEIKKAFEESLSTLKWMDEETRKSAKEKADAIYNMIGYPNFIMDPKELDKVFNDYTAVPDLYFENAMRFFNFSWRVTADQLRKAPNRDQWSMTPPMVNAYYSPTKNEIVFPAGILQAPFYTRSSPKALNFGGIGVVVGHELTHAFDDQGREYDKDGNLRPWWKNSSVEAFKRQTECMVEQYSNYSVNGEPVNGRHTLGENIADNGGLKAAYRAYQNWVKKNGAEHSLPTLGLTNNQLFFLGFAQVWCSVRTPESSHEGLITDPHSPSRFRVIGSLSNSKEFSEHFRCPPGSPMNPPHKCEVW

Neprilysin = Neprilysin (Homo sapiens, UniProt P08473); assay: Inhibition of human somatic NEP
Summary of the method: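 Human NEP (0.5 nM) preincubated 45 min with inhibitor, then Mca-Arg-Pro-Pro-Gly-Phe-Ser-Pro-Dpa-OH (5 μM, Km 2 μM) added. Run at 25 °C, pH 6.8 Hepes/NaCl/ZnCl2/Brij-35 buffer. Fluorescence increase read at ex 320/em 405 nm under initial rates. […] Ki obtained.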

[3] = biological target: T1, Angiotensin-converting enzyme; assay: Inhibition of human somatic ACE in presence of 1:100 diluted SHR rat plasma; format: cell-free
Summary of the method: (§1)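 ACE (1 nM final) and inhibitor at various concentrations incubated 45 min in this plasma. Reaction started with Mca-Ala-Ser-Asp-Lys-Dpa-OH (15 μM). Fluorescence monitored. Apparent Ki derived.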

Rattus norvegicus [4] = assay: Antihypertensive activity in spontaneously hypertensive rat assessed as mean arterial pressure at 10 mg/kg, iv; format: functional, Artery
Summary of the method: (§2)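 Male SHR rats (250 g, 12 weeks old) anesthetized with Nesdonal (50 mg/kg ip), tracheotomized, body temperature kept at 37 °C. MAP recorded by femoral artery transducer. Inhibitor or vehicle ([…]) given as iv bolus through venous catheter after 20 min stabilization. MAP followed for 60 min, n = 6/dose.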

Rattus norvegicus [5] = assay: Antihypertensive activity in spontaneously hypertensive rat assessed as mean arterial pressure at 30 mg/kg, iv; format: functional, Artery; summary of the method: as §2
Collagenase 3 = Collagenase 3 (Homo sapiens, UniProt P45452); assay: Inhibition of human MMP13
[6] = biological target: T1, Angiotensin-converting enzyme; assay: Inhibition of human somatic ACE in presence of 1:50 diluted SHR rat plasma; summary of the method: as §1
[7] = biological target: T1, Angiotensin-converting enzyme; assay: Inhibition of human somatic ACE in presence of 1:100 diluted SHR rat plasma complemented with 5 uM serum albumin; format: cell-free; summary of the method: as §1
[8] = biological target: T1, Angiotensin-converting enzyme; assay: Inhibition of human somatic ACE in presence of buffer
Rattus norvegicus [9] = assay: Antihypertensive activity in spontaneously hypertensive rat assessed as mean arterial pressure at 3 mg/kg, iv; format: functional, Artery; summary of the method: as §2
[10] = biological target: T1, Angiotensin-converting enzyme; assay: Inhibition of human somatic ACE N-terminal domain
Summary of the method: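 Human somatic ACE (0.5 nM) preincubated 45 min with inhibitor, then Mca-Ala-Ser-Asp-Lys-Dpa-OH substrate (8 μM) added. Continuous fluorescence read at ex 320/em 405 nm under initial-rate conditions. […] Ki calculated per domain.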

SMILES: C[C@H](NC(=O)C(CC1CC(c2ccccc2)=NO1)CP(=O)(O)[C@H](Cc1ccccc1)NC(=O)OCc1ccccc1)C(=O)O (some centres undefined)
- Ki [1]: 5 nM
- Ki [2]: 2100 nM
- Ki (Neprilysin): 85 nM

SMILES: O=C(N[C@@H](Cc1ccccc1)P(=O)(O)CC(Cc1ccccc1)C(=O)N[C@@H](Cc1c[nH]c2ccccc12)C(=O)O)OCc1ccccc1 (some centres undefined)
- Ki [2]: 1.2 nM
- Ki (Neprilysin): 1.4 nM

SMILES: O=C(N[C@H]1CCS[C@H]2CCC[C@@H](C(=O)O)N2C1=O)[C@@H](S)Cc1ccccc1 [OMAPATRILAT]
- Ki [1]: 6 nM
- Ki (Neprilysin): 9 nM

SMILES: CS(=O)(=O)N[C@@H](CCCCN)C(=O)N[C@@H](Cc1ccccc1)P(=O)(O)CC1(C(=O)N[C@@H](Cc2c[nH]c3ccccc23)C(=O)O)CCCC1
- IC50 [1]: 2.5 nM
- IC50 (Neprilysin): 90 nM

SMILES: O=C(N[C@@H](Cc1ccccc1)P(=O)(O)C[C@H](Cc1cc(-c2ccccc2)no1)C(=O)N[C@@H](Cc1c[nH]c2ccccc12)C(=O)O)OCc1ccccc1
- Ki [3]: 500 nM
- Ki [1]: 36 nM
- Activity (Rattus norvegicus [4]): 148 mmHg
- Activity (Rattus norvegicus [5]): 96 mmHg
- Ki (Collagenase 3): 1200 nM
- Ki [6]: 1520 nM
- Ki [2]: 8 nM
- Ki [7]: 1510 nM
- Ki (Neprilysin): 1850 nM
- Ki [8]: 36 nM

SMILES: O=C(N[C@@H](Cc1ccccc1)P(=O)(O)CC(Cc1cc(-c2ccccc2)no1)C(=O)N[C@@H](Cc1ccccc1)C(=O)O)OCc1ccccc1 (single isomer, unassigned)
- Ki [3]: 32 nM
- Ki [1]: 3.8 nM
- Ki (Collagenase 3): > 10000 nM
- Ki [6]: 340 nM
- Ki [2]: 7.7 nM
- Ki [7]: 110 nM
- Ki (Neprilysin): > 10000 nM
- Ki [8]: 3.8 nM

SMILES: O=C(N[C@@H](Cc1ccccc1)P(=O)(O)C[C@@H](Cc1cc(-c2ccccc2)no1)C(=O)N[C@@H](Cc1ccc(O)cc1)C(=O)O)OCc1ccccc1
- Ki (Collagenase 3): 24 nM

SMILES: O=C(N[C@@H](Cc1ccccc1)P(=O)(O)C[C@@H](Cc1cc(-c2ccccc2)no1)C(=O)N[C@@H](Cc1c[nH]c2ccccc12)C(=O)O)OCc1ccccc1
- Ki [1]: 1.4 nM
- Ki (Collagenase 3): 19 nM
- Ki [2]: 26 nM
- Ki (Neprilysin): 130 nM

SMILES: O=C(N[C@@H](Cc1ccccc1)P(=O)(O)CC(Cc1cc(-c2ccccc2)no1)C(=O)N[C@@H](Cc1c[nH]c2ccccc12)C(=O)O)OCc1ccccc1 (some centres undefined)
- Ki [1]: 16 nM
- Ki [2]: 14 nM
- Ki (Neprilysin): 260 nM

SMILES: O=C(O)[C@H](Cc1ccc2c(c1)oc1ccccc12)NCP(=O)(O)O
- IC50 (Neprilysin): 2300 nM

SMILES: O=C(N[C@@H](Cc1ccccc1)P(=O)(O)CC(CC1CC(c2ccc(C(F)(F)F)cc2)=NO1)C(=O)N[C@@H](Cc1c[nH]c2ccccc12)C(=O)O)OCc1ccccc1 (some centres undefined)
- Ki [1]: 20 nM
- Ki [2]: > 5000 nM
- Ki (Neprilysin): > 5000 nM

SMILES: O=C(N[C@@H](Cc1ccccc1)P(=O)(O)CC(CC1CC(c2ccccc2)=NO1)C(=O)N[C@@H](Cc1c[nH]c2ccccc12)C(=O)O)OCc1ccccc1 (some centres undefined)
- Ki [1]: 13 nM
- Ki [2]: 910 nM
- Ki (Neprilysin): 2500 nM

SMILES: O=C(N[C@@H](Cc1ccccc1)P(=O)(O)CC(Cc1ccc(-c2ccccc2)cc1)C(=O)N[C@@H](Cc1c[nH]c2ccccc12)C(=O)O)OCc1ccccc1 (some centres undefined)
- Ki [1]: 12 nM
- Ki [2]: > 10000 nM
- Ki (Neprilysin): 52 nM

SMILES: O=C(N[C@@H](Cc1ccccc1)P(=O)(O)C[C@H](Cc1cc(-c2ccccc2)no1)C(=O)N[C@@H](Cc1ccc(O)cc1)C(=O)O)OCc1ccccc1
- Activity (Rattus norvegicus [4]): 132 mmHg
- Activity (Rattus norvegicus [9]): 147 mmHg
- Ki (Collagenase 3): 4000 nM
- Ki [2]: 14 nM
- Ki (Neprilysin): 6700 nM

SMILES: O=C(N[C@@H](Cc1ccccc1)P(=O)(O)C[C@@H](Cc1cc(-c2ccccc2)no1)C(=O)N[C@@H](Cc1ccccc1)C(=O)O)OCc1ccccc1
- Ki [1]: 0.4 nM
- Ki (Collagenase 3): 30 nM
- Ki [2]: 240 nM
- Ki (Neprilysin): 68 nM

SMILES: O=C(N[C@@H](Cc1ccccc1)P(=O)(O)CC(CC1CC(c2ccc(-c3ccccc3)cc2)=NO1)C(=O)N[C@@H](Cc1c[nH]c2ccccc12)C(=O)O)OCc1ccccc1 (some centres undefined)
- Ki [1]: 25 nM
- Ki [2]: > 10000 nM
- Ki (Neprilysin): > 10000 nM

SMILES: O=C(N[C@@H](Cc1ccccc1)P(=O)(O)C1CCC[C@H]1C(=O)N[C@@H](Cc1c[nH]c2ccccc12)C(=O)O)OCc1ccccc1 (single isomer, unassigned)
- Ki [1]: 3 nM
- Ki [2]: > 50000 nM
- Ki (Neprilysin): > 50000 nM
- Ki [10]: 2500 nM
